Measured values: ChEMBL document CHEMBL1130025, “Dihydro(alkylthio)(naphthylmethyl)oxopyrimidines: novel non-nucleoside reverse transcriptase inhibitors of the S-DABO series” (J Med Chem, 1997)

Assays:
[1] = molecular target: Human immunodeficiency virus type 1 reverse transcriptase (Human immunodeficiency virus 1, UniProt Q72547); experiment: Compound concentration required to inhibit the HIV-1 recombinant Reverse transcriptase (rRT) activity by 50%.
[2] = tested on: C8166; experiment: Ability to inhibit HIV-2 multiplication in acutely infected C8166 cells; assay type: functional, cell-based; conditions: Homo sapiens
Outline: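 C8166 cells (1×10^4 per well) in RPMI 1640 with 10% FCS were infected with 1000 CCID50 of HIV-2 ROD, alongside serial compound dilutions from DMSO stock. After 5 days at 37 °C, viable cells were counted by MTT. EC50 is the dose giving 50% protection from virus-induced cytopathicity. Data are means of three experiments.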

[3] = tested on: Human immunodeficiency virus type 1; experiment: Selectivity index is the ratio of CC50 to EC50; conditions: Human immunodeficiency virus 1
[4] = tested on: MT4; experiment: Dose required to reduce the viability of mock-infected cells by 50%; assay type: functional; conditions: Homo sapiens
Outline: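 Mock-infected MT-4 cells (1×10^4 per well) were exposed to compound dilutions in parallel with the antiviral assay. After 4 days at 37 °C, viability was measured by MTT. CC50 is the dose reducing viable cell number by 50%.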

[5] = tested on: H9; experiment: Ability to inhibit HIV-1 multiplication in chronically infected H9/IIIB cells; assay type: functional, cell-based; conditions: Homo sapiens
Outline: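 Value taken as compound dose lowering infectious HIV-1 titer by 1 log in chronically infected H9/IIIB cells. Titer was read in C8166 cells by limiting dilution (1:2, 4 replica wells per dilution), with light-microscope scoring of cytopathicity after 4 days, expressed as CCID50/mL. Data are means of three separate experiments.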

[6] = tested on: MT4; experiment: (§1) Inhibitory activity against resistant HIV-1 strain NevR was determined.; assay type: functional, cell-based; conditions: Homo sapiens
[7] = tested on: MT4; experiment: (§2) Inhibitory activity against resistant HIV-1 strain MC639r was determined.; assay type: functional, cell-based; conditions: Homo sapiens
[8] = tested on: MT4; experiment: Dose required to achieve 50% protection of MT-4 cells from the HIV-1 induced cytopathogenicity in HIV-1 infected MT-4 cells; conditions: Homo sapiens
[9] = tested on: MT4; experiment: Inhibitor activity against resistant HIV-1 strain MC639r was determined.; assay type: functional, cell-based; conditions: Homo sapiens
[10] = tested on: MT4; experiment: Inhibitory activity against resistant HIV-1 strain Nevr was determined; assay type: functional, cell-based; conditions: Homo sapiens
[11] = tested on: MT4; experiment: as §1; assay type: functional, Homo sapiens
[12] = tested on: MT4; experiment: as §2; assay type: functional, Homo sapiens

SMILES | EC50 [2] [µM] | Ratio [3] | CC50 [4] [µM] | EC50 [5] [µM] | EC50 [8] [µM] | further results
CCC(C)Sc1nc(Cc2cccc3ccccc23)c(C)c(=O)[nH]1 (centres undefined) |  |  |  |  |  | IC50 [1]: 22.5 µM
CCC(C)Sc1nc(COc2ccccc2)c(C)c(=O)[nH]1 (centres undefined) |  |  |  |  |  | IC50 [1]: > 100 µM
Cc1cccc(Cc2nc(SC3CCCCC3)nc(O)c2C)c1 | > 100 | > 500 | > 300 | > 100 |  | IC50 [1]: 0.9 µM; EC50 [6]: > 100 µM; EC50 [7]: > 100 µM
Cc1ccnc2c1NC(=O)c1cccnc1N2C1CC1 [NEVIRAPINE] | > 100 |  | > 300 | > 100 | 0.25 | EC50 [6]: > 100 µM; EC50 [7]: 0.31 µM
CCC(C)Sc1nc(O)c(C)c(COc2ccccc2)n1 (centres undefined) | > 100 | 7 | 60 | > 100 | 8.9 | EC50 [9]: > 100 µM; EC50 [6]: > 100 µM
Oc1cc(CCc2ccccc2)nc(SC2CCCC2)n1 |  | 1.4 | 112 |  | 81.5 | 
Cc1c(O)nc(SC2CCCCC2)nc1CCc1ccccc1 |  | > 11 | > 300 |  | 27 | 
Oc1cc(Cc2cccc3ccccc23)nc(SC2CCCCCC2)n1 |  | > 100 | > 300 |  | 3 | 
Cc1c(O)nc(SC2CCCC2)nc1COc1ccccc1 |  | > 13 | > 300 |  | 24 | 
CCC(C)Sc1nc(O)c(C)c(CSc2ccccc2)n1 (centres undefined) |  | 3.3 | 75 |  | 23 | 
Oc1cc(Cc2ccc3ccccc3c2)nc(SC2CCCC2)n1 |  | > 8.1 | > 300 |  | 3.7 | 
Oc1cc(Cc2cccc3ccccc23)nc(SC2CCCC2)n1 | > 100 | > 150 | > 300 | > 100 | 2 | EC50 [6]: > 100 µM; EC50 [10]: > 100 µM
Cc1c(O)nc(SC2CCCC2)nc1Cc1cccc2ccccc12 | > 100 | > 50 | > 300 | > 100 | 6 | EC50 [6]: > 100 µM; EC50 [7]: 16.2 µM
CCC(C)Sc1nc(O)c(C)c(Cc2cccc3ccccc23)n1 (centres undefined) | > 100 | > 300 | > 300 | > 100 | 1 | EC50 [6]: > 100 µM; EC50 [7]: 6 µM
CCC(C)Sc1nc(O)c(C)c(Cc2ccc3ccccc3c2)n1 (centres undefined) | > 100 | 47 | 80 | > 100 | 1.7 | EC50 [6]: > 100 µM; EC50 [7]: 17.8 µM
Oc1cc(Cc2ccc3ccccc3c2)nc(SC2CCCCC2)n1 | > 100 | > 128 | > 300 | > 100 | 1.7 | IC50 [1]: 33.1 µM; EC50 [6]: > 100 µM; EC50 [7]: 20 µM
CCC(C)Sc1nc(Cc2ccc3ccccc3c2)c(C)c(=O)[nH]1 (centres undefined) |  |  |  |  |  | IC50 [1]: 29.7 µM
Cc1cn([C@H]2C[C@H](N=[N+]=[N-])[C@@H](CO)O2)c(=O)[nH]c1=O [ZIDOVUDINE] | 0.015 |  | > 80 | > 20 |  | EIC50 [11]: 0.013 µM; EIC50 [12]: 0.003 µM

SMILES | EC50 [2] [µM] | Ratio [3] | CC50 [4] [µM] | EC50 [5] [µM] | EC50 [8] [µM] | further results
CCC(C)Sc1nc(O)c(C)c(CCc2ccccc2)n1 (centres undefined) |  | 6 | 105 |  | 18 | 
CC(C)Sc1nc(O)cc(Cc2cccc3ccccc23)n1 |  | > 300 | > 300 |  | 1 | 
Oc1cc(CSc2ccccc2)nc(SC2CCCC2)n1 |  | 4.5 | 300 |  | 66 | 
Cc1c(O)nc(SC2CCCC2)nc1CCc1ccccc1 |  | > 16 | > 300 |  | 19 | 
CCCC(C)Sc1nc(O)cc(Cc2cccc3ccccc23)n1 (centres undefined) |  | 34 | 158 |  | 4.6 | 
Oc1cc(CCc2ccccc2)nc(SC2CCCCC2)n1 |  | 1.9 | 133 |  | 68 | 
Oc1cc(Cc2cccc3ccccc23)nc(SCc2ccccc2)n1 |  | > 24 | > 300 |  | 12.6 | 
Oc1cc(Cc2cccc3ccccc23)nc(SC2CCCCC2)n1 |  | > 96 | > 300 |  | 3.1 | 
CCC(C)Sc1nc(O)cc(Cc2cccc3ccccc23)n1 (centres undefined) | > 100 | > 909 | > 300 | > 100 | 0.33 | IC50 [1]: 8.1 µM; EC50 [6]: > 100 µM; EC50 [7]: 2.1 µM
Oc1cc(CSc2ccccc2)nc(SC2CCCCC2)n1 |  | > 9.4 | > 300 |  | 32 | 
Cc1c(O)nc(SC2CCCCC2)nc1COc1ccccc1 |  | > 14 | > 300 |  | 22 | 
CCC(C)Sc1nc(O)cc(CCc2ccccc2)n1 (centres undefined) |  | 1.4 | 180 |  | 125 | 
CCC(C)Sc1nc(O)cc(Cc2ccc3ccccc3c2)n1 (centres undefined) | > 100 | 14 | 40 | > 100 | 2.8 | IC50 [1]: 7.4 µM; EC50 [6]: > 100 µM; EC50 [7]: 4.1 µM
Oc1cc(COc2ccccc2)nc(SC2CCCC2)n1 |  | > 2 | > 300 |  | 148 | 
O=c1cc(Cc2cccc3ccccc23)nc(SC2CCCC2)[nH]1 |  |  |  |  |  | IC50 [1]: 48.7 µM
Cc1c(O)nc(SC2CCCC2)nc1CSc1ccccc1 |  | > 2 | > 300 |  | 150 | 
Cc1c(Cc2cccc3ccccc23)nc(SC2CCCC2)[nH]c1=O |  |  |  |  |  | IC50 [1]: 45 µM
